# Key:
# Staphylococcus aureus = assay: Minimum antimicrobial inhibitory concentration against Staphylococcus aureus; format: functional
# Summary of the method: (§1)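 Serial twofold tube dilution in tryptose phosphate broth. Each compound was prepared as a 1000 μg/mL aqueous stock and diluted in double-strength broth, then 2×10^5 cells were added. Tubes were incubated aerobically at 37 °C for 24 h. The MIC was taken as the lowest concentration with no visible growth.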
# Actinomyces viscosus = assay: Compound is evaluated for minimal bactericidal concentration against plaque formation for Actinomyces viscosus; format: functional, organism-based
# Summary of the method: (§2)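 Preformed in vitro plaques of S. mutans NCTC 10449 or A. viscosus M-100 were grown on ceramic hydroxylapatite under anaerobic conditions at 37 °C in sucrose-supplemented medium. Plaques were immersed for 30 min at 37 °C in compound at 0.3–20 mM, rinsed, and moved to broth containing bromocresol purple. Kill was judged by no acid production, no turbidity increase and no growth on plating at 48 h. Plaques were run in quadruplicate.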
# Escherichia coli [1] = assay: Antimicrobial minimum inhibitory concentration against Escherichia coli AB1932-1; format: functional; summary of the method: as §1
# Escherichia coli [2] = assay: Minimum inhibitory concentration against Escherichia coli (Vogel); format: functional; summary of the method: as §1
# Escherichia coli [3] = assay: Antimicrobial minimum inhibitory concentration against Escherichia coli 100/B22; format: functional; summary of the method: as §1
# Streptococcus mutans [4] = assay: Compound is evaluated for minimal bactericidal concentration against plaque formation for Streptococcus mutans; format: functional, organism-based; summary of the method: as §2
# Streptococcus mutans [5] = assay: Minimum plaque inhibitory concentration using a standard test organism, Streptococcus mutans OMZ-61; format: functional, organism-based
# Summary of the method: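 Ceramic hydroxylapatite plates were soaked twice for 1 min each in compound at […] (aqueous), air-dried and rinsed, then hung in sucrose beef-extract medium (pH 7.0) inoculated with late-log S. mutans OMZ-61. Incubation was anaerobic at 37 °C for 24 h, and treatment plus reinoculation were repeated for a second 24 h. Plaque was stained with 1% FD&C Red No. 3 and scored visually. The value is the lowest concentration giving no plaque while medium growth matched control.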
# Pseudomonas aeruginosa = assay: Minimum antimicrobial inhibitory concentration against Pseudomonas aeruginosa MGH-2; format: functional; summary of the method: as §1
# Klebsiella pneumoniae = assay: Minimum inhibitory concentration against Klebsiella pneumonia 39645; format: functional; summary of the method: as §1
# [6] = Compound is evaluated for stain index; format: functional
# Summary of the method: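 Ratio of the minimum concentration staining a plaque-free ceramic hydroxylapatite plate to the minimum plaque-inhibiting concentration, both run under the same conditions. Plates got two 1-min soaks (0.1–0.001%), each followed by air-drying, then a water rinse. They were then held 24 h anaerobically at 37 °C in sucrose beef-extract medium, with or without S. mutans OMZ-61, repeated once. Staining was 1-min 1% FD&C Red No. 3, scored visually.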
# Proteus mirabilis = assay: Minimum antimicrobial inhibitory concentration against Proteus mirabilis MGH-1; format: functional; summary of the method: as §1
Structure (SMILES),MIC (Staphylococcus aureus) [µg/mL],MIC (Escherichia coli [1]) [µg/mL],MIC (Escherichia coli [2]) [µg/mL],MIC (Escherichia coli [3]) [µg/mL],MIC (Pseudomonas aeruginosa) [µg/mL],MIC (Klebsiella pneumoniae) [µg/mL],MIC (Proteus mirabilis) [µg/mL],Concentration (Actinomyces viscosus) [mM],Concentration (Streptococcus mutans [4]) [mM],Concentration (Streptococcus mutans [5]) [%],Stain index [6]
CCCCCCCCCN=c1ccn(CCCCCCn2ccc(=NCCCCCCCCC)cc2)cc1.Cl.Cl,1,2,2,2,15.6,3.9,7.8,7.3,7.3,0.01,1
Br.Br.CCCCC(CC)CN=c1ccn(CCCCCCn2ccc(=NCC(CC)CCCC)cc2)cc1 (centres undefined),0.5,2,7.8,3.9,> 250,125,> 125,–,–,> 1,–
Br.Br.c1cn(CCCCn2ccc(=NC3CCCCC3)cc2)ccc1=NC1CCCCC1,125,125,125,125,> 500,> 500,> 500,–,–,> 1,–
CS(=O)(=O)O.CS(=O)(=O)O.Clc1ccc(N=c2ccn(CCCCCCCCn3ccc(=Nc4ccc(Cl)cc4)cc3)cc2)cc1,0.4,1.6,3.1,3.1,125,31.3,125,–,–,> 1,–
Br.Br.N=c1ccn(CCCCCCCCn2ccc(=N)cc2)cc1,31.3,125,125,250,> 500,> 500,> 500,–,–,> 1,–
Br.Br.c1cn(CCCCCn2ccc(=NC3CCCCC3)cc2)ccc1=NC1CCCCC1,125,> 500,> 500,> 500,> 500,> 500,> 500,–,–,> 1,–
CS(=O)(=O)O.CS(=O)(=O)O.Clc1ccc(N=c2ccn(CCCCCCCCCCn3ccc(=Nc4ccc(Cl)cc4)cc3)cc2)cc1,0.4,0.8,1.6,1.6,62.5,3.1,> 125,–,–,> 1,–
Br.Br.CCCCCCN=c1ccn(CCCCCCCn2ccc(=NCCCCCC)cc2)cc1,0.4,7.8,15.6,7.8,> 125,15.6,> 125,–,–,> 1,–
Br.Br.CCCCCCN=c1ccn(CCCCCCCCn2ccc(=NCCCCCC)cc2)cc1,0.2,2,3.9,3.9,125,7.8,> 250,–,–,> 1,–
Br.Br.CCCCCCCN=c1ccn(CCCCn2ccc(=NCCCCCCC)cc2)cc1,1,7.8,31.3,15.6,> 250,> 125,> 250,–,–,> 1,–
CCCCCCCCN=c1ccn(CCCCCCn2ccc(=NCCCCCCCC)cc2)cc1.Cl.Cl,0.2,0.5,1,0.5,31.3,2,15.6,–,–,0.004,–
Br.Br.CCCCCCCCN=c1ccn(CCCCCCCn2ccc(=NCCCCCCCC)cc2)cc1,0.5,1,2,1,31.3,1,7.8,–,–,0.005,–
CCCCCCN=c1ccn(CCCCCCCCCCCCn2ccc(=NCCCCCC)cc2)cc1.Cl.Cl,0.2,1,1,0.5,15.6,1,7.8,–,–,0.01,–
Br.Br.CCCCC(CC)CN=c1ccn(CCCCCn2ccc(=NCC(CC)CCCC)cc2)cc1 (centres undefined),0.5,7.8,15.6,15.6,125,> 125,> 125,–,–,> 1,–
Br.Br.CCCCC(CC)CN=c1ccn(CCCCCCCCn2ccc(=NCC(CC)CCCC)cc2)cc1 (centres undefined),0.3,1,3.9,2,125,7.8,125,–,–,0.004,–

# More lines, main results first:
MIC (Staphylococcus aureus) [µg/mL],MIC (Escherichia coli [1]) [µg/mL],MIC (Escherichia coli [2]) [µg/mL],MIC (Escherichia coli [3]) [µg/mL],MIC (Pseudomonas aeruginosa) [µg/mL],MIC (Klebsiella pneumoniae) [µg/mL],MIC (Proteus mirabilis) [µg/mL],Structure (SMILES),Concentration (Actinomyces viscosus) [mM],Concentration (Streptococcus mutans [4]) [mM],Concentration (Streptococcus mutans [5]) [%],Stain index [6]
1,2,3.9,2,7.8,2,3.9,Br.Br.CCCCCCCCCN=c1ccn(CCCCCCCCn2ccc(=NCCCCCCCCC)cc2)cc1,2.5,2.5,0.004,1
0.2,1,0.5,0.5,3.9,2,2,CCCCCCCN=c1ccn(CCCCCCCCCCCCn2ccc(=NCCCCCCC)cc2)cc1.Cl.Cl,2.81,2.81,0.003,10
1,3.9,3.9,3.9,7.8,7.8,3.9,Br.Br.CCCCCCCCCCN=c1ccn(CCCCCCCn2ccc(=NCCCCCCCCCC)cc2)cc1,–,–,0.01,–
1,7.8,2,3.9,7.8,15.6,7.8,Br.Br.CCCCCCCCCCN=c1ccn(CCCCCCCCCn2ccc(=NCCCCCCCCCC)cc2)cc1,–,–,0.01,–
7.8,> 62.5,62.5,62.5,> 62.5,> 62.5,62.5,Br.Br.CCCCCCCCCCCCN=c1ccn(CCCCCCCCCn2ccc(=NCCCCCCCCCCCC)cc2)cc1,–,–,0.1,–
1,2,2,7.8,7.8,3.9,2,Br.Br.CCCCCCCCCCN=c1ccn(CCCCCCn2ccc(=NCCCCCCCCCC)cc2)cc1,–,–,0.01,–
1,1,2,1,2,3.9,3.9,CCCCCCCN=c1ccn(CCCCCCCCCCCCCCn2ccc(=NCCCCCCC)cc2)cc1.Cl.Cl,–,–,0.01,–
3.9,62.5,62.5,62.5,62.5,> 62.5,62.5,Br.Br.CCCCCCCCCCCCN=c1ccn(CCCCCCCn2ccc(=NCCCCCCCCCCCC)cc2)cc1,–,–,0.1,–
2,31.3,7.8,15.6,15.6,31.3,15.6,Br.Br.CCCCCCCCCCN=c1ccn(CCCCCCCCCCCCn2ccc(=NCCCCCCCCCC)cc2)cc1,–,–,0.1,–
15.6,> 62.5,> 62.5,> 62.5,> 62.5,> 62.5,> 62.5,Br.Br.CCCCCCCCCCCCN=c1ccn(CCCCCCCCCCn2ccc(=NCCCCCCCCCCCC)cc2)cc1,–,–,0.1,–

# — ChEMBL document CHEMBL1122519, “Bispyridinamines: a new class of topical antimicrobial agents as inhibitors of dental plaque” (1984)
